Source: ChEMBL document CHEMBL4699501, “Dihydrodibenzothiepine: Promising hydrophobic pharmacophore in the influenza cap-dependent endonuclease inhibitor” (Bioorg Med Chem Lett, 2020)
pEC50, pIC50: −log10 of the molar value. Calls of active or inactive are those of the source. No cut-off for these calls is given here.

Assays:
[1] = Inhibition of Influenza virus Cap-dependent endonuclease; parameters: species or system Influenza A virus
Influenza A virus [2] = assay: Antiviral activity against Influenza A virus (A/WSN/1933(H1N1)) infected in […] MDBK cells assessed as cell protection incubated for 72 hrs; assay type: functional, organism-based
In short: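 Madin-Darby bovine kidney cells were infected with A/WSN/33 at 50 TCID50/well and incubated with compound at 37 °C in a CO2 incubator for 72 hr.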

[3] = Metabolic stability in rat liver microsomes assessed as compound remaining at 2 uM incubated for 30 mins; assay type: ADME, Microsome; conditions: read-out: Stabilty
In short: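 Compound at 2 μM was incubated with rat liver microsomes at 37 °C for 30 min. The read-out is % of compound remaining.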

[4] = Clearance in iv dosed rat by LC/MS/MS analysis; assay type: ADME, organism-based; conditions: in vivo
In short: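 Rats received a single intravenous dose, and plasma levels were quantified by LC/MS/MS to derive clearance. Values are the mean of duplicate experiments.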

[5] = Fraction unbound in rat serum; assay type: ADME, cell-free
In short: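 Free fraction was measured in the presence of rat serum. Values are the mean of duplicate experiments.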

Influenza A virus [6] = assay: Antiviral activity against Influenza A virus (A/WSN/1933(H1N1)) infected in mouse assessed as reduction in viral titer in lung by measuring reduction in virus infectivity in MDCK cells at 0.4 to 10 mg/kg, po administered after 5 days of infection and measured after 24 hrs; assay type: functional, organism-based; conditions: dose mg/kg 0.4-10, time […]
In short: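 Mice were inoculated with A/WSN/33 at 100 TCID50/mouse. Oral dosing was twice daily (BID), starting 5 days after infection. Lung virus titer (log TCID50/mL) was determined on MDCK cells 24 h after the first dose.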

Structure (SMILES) | pIC50 [1] | pEC50 (Influenza A virus [2]) | remaining at 0.5 h, 2 µM [3] [%] | clearance [4] [mL/min/kg] | fraction unbound [5] | Activity (Influenza A virus [6])
C[C@@H](N1CN([C@H]2c3ccccc3CSc3c(Cl)cccc32)n2ccc(=O)c(O)c2C1=O)C(F)(F)F | 7.63 | 7.87 | 92.3 | 6.78 | 0.00329 | 
C[C@@H](N1CN([C@@H]2c3ccccc3SCc3cccc(F)c32)n2ccc(=O)c(O)c2C1=O)C(F)(F)F | 7.50 | 8.43 | 102 | 18 | 0.012 | 
C[C@H](N1CN([C@H]2c3ccccc3CSc3ccccc32)n2ccc(=O)c(O)c2C1=O)C(F)(F)F |  | 7.73 | 79.8 |  |  | 
C[C@@H](N1CN([C@H]2c3ccccc3CSc3cccc(Cl)c32)n2ccc(=O)c(O)c2C1=O)C(F)(F)F | 7.12 | 7.73 | 85.4 | 10.2 | 0.00589 | 
C[C@@H](N1CN([C@H]2c3ccccc3CSc3ccc(Cl)cc32)n2ccc(=O)c(O)c2C1=O)C(F)(F)F | 7.60 | 7.15 |  |  |  | 
CC(C)N1CN(C(c2ccccc2)c2ccc(Cl)cc2)n2ccc(=O)c(O)c2C1=O (stereo not drawn) | 6.54 | 7.03 |  |  |  | 
O=C1c2c(O)c(=O)ccn2N(C2c3ccccc3CSc3ccccc32)CN1C1CC1 (stereo not drawn) | 7.46 | 7.86 | 73.7 | 46 | 0.0783 | 
COCC(C)N1CN(C2c3ccccc3CSc3ccccc32)n2ccc(=O)c(O)c2C1=O (stereo not drawn) | 7.24 | 7.68 | 58.6 | 49.1 | 0.106 | 
CC(CN(C)C)N1CN(C2c3ccccc3CSc3ccccc32)n2ccc(=O)c(O)c2C1=O (stereo not drawn) |  | 7.08 | 76.4 | 98.7 |  | 
CC(C)N1CN(C(c2ccccc2)c2ccccc2)n2ccc(=O)c(O)c2C1=O | 6.54 | 7.09 |  |  |  | 
COc1cccc(C(c2cccc(OC)c2)N2CN(C(C)C)C(=O)c3c(O)c(=O)ccn32)c1 | 5.88 | 6.23 |  |  |  | 
C[C@@H](N1CN([C@@H]2c3ccccc3CSc3ccccc32)n2ccc(=O)c(O)c2C1=O)C(F)(F)F |  | 6.88 |  |  |  | 
C[C@@H](N1CN([C@H]2c3ccccc3SCc3cccc(Cl)c32)n2ccc(=O)c(O)c2C1=O)C(F)(F)F | 8.00 | 8.45 | 93.3 | 19.6 | 0.0179 | 
C[C@@H](N1CN([C@@H]2c3ccccc3SCc3c(F)cccc32)n2ccc(=O)c(O)c2C1=O)C(F)(F)F | 7.90 | 8.41 | 91.8 | 8.37 | 0.00978 | 
CC(C)N1CN(C2c3ccccc3COc3ccccc32)n2ccc(=O)c(O)c2C1=O (stereo not drawn) |  | 7.15 |  |  |  | 
C[C@H](N1CN([C@@H]2c3ccccc3CSc3ccccc32)n2ccc(=O)c(O)c2C1=O)C(F)(F)F |  | 7.66 |  |  |  | 
C[C@@H](N1CN([C@H]2c3ccc(F)cc3CSc3ccccc32)n2ccc(=O)c(O)c2C1=O)C(F)(F)F | 7.91 | 8.45 | 95.3 | 11.6 | 0.00383 | 
Cc1ccccc1C(c1ccccc1)N1CN(C(C)C)C(=O)c2c(O)c(=O)ccn21 (stereo not drawn) | 6.85 | 7.13 |  |  |  | 
CC(C)N1CN(C2c3ccccc3CSc3ccccc32)n2ccc(=O)c(O)c2C1=O (racemic) |  | 7.77 | 72.6 | 32.7 | 0.0768 | 
Cc1cccc(C(c2ccccc2)N2CN(C(C)C)C(=O)c3c(O)c(=O)ccn32)c1 (stereo not drawn) | 6.56 | 6.66 |  |  |  | 

Structure (SMILES) | pIC50 [1] | pEC50 (Influenza A virus [2]) | remaining at 0.5 h, 2 µM [3] [%] | clearance [4] [mL/min/kg] | fraction unbound [5] | Activity (Influenza A virus [6])
C[C@@H](N1CN([C@H]2c3ccc(Cl)cc3CSc3ccccc32)n2ccc(=O)c(O)c2C1=O)C(F)(F)F | 8.16 | 7.98 | 96.1 | 5.7 | 0.00117 | 
C[C@@H](N1CN([C@H]2c3ccccc3CSc3ccccc32)n2ccc(=O)c(O)c2C1=O)C(F)(F)F |  | 8.33 | 98.1 | 15.8 | 0.0103 | 
C[C@@H](N1CN([C@@H]2c3ccccc3SCc3c(Cl)cccc32)n2ccc(=O)c(O)c2C1=O)C(F)(F)F | 7.52 | 8.52 | 102 | 7.36 | 0.00293 | 
CC(C)N1CN(C(c2cccc(C(F)(F)F)c2)c2cccc(C(F)(F)F)c2)n2ccc(=O)c(O)c2C1=O | 6.34 | 6.41 |  |  |  | 
Cc1ccc(C(c2ccc(C)cc2)N2CN(C(C)C)C(=O)c3c(O)c(=O)ccn32)cc1 | 6.40 | 6.36 |  |  |  | 
CC(C)N1CN(C(c2ccccc2)c2cccc(Cl)c2)n2ccc(=O)c(O)c2C1=O (stereo not drawn) | 7.00 | 7.12 |  |  |  | 
C[C@@H](N1CN([C@@H]2c3ccccc3SCc3c2ccc(F)c3F)n2ccc(=O)c(O)c2C1=O)C(F)(F)F | 8.25 | 8.37 | 81.1 | 11 | 0.00411 | Active
C[C@@H](N1CN([C@H]2c3cc(Cl)ccc3CSc3ccccc32)n2ccc(=O)c(O)c2C1=O)C(F)(F)F |  | 8.38 | 94.1 | 12.4 | 0.00514 | 
C[C@@H](N1CN([C@H]2c3ccccc3CSc3cc(F)ccc32)n2ccc(=O)c(O)c2C1=O)C(F)(F)F |  | 7.84 | 93.9 | 13.4 | 0.00807 | 
C[C@@H](N1CN([C@H]2c3ccccc3CSc3ccc(F)cc32)n2ccc(=O)c(O)c2C1=O)C(F)(F)F |  | 8.09 | 103 | 15.4 | 0.00975 | 
CC(C)N1CN(C2c3ccccc3CCc3ccccc32)n2ccc(=O)c(O)c2C1=O | 7.22 | 7.70 |  |  |  | 
C[C@@H](N1CN([C@H]2c3ccccc3CSc3cccc(F)c32)n2ccc(=O)c(O)c2C1=O)C(F)(F)F | 7.43 | 7.82 | 97.4 | 9.09 | 0.0119 | 
CC(C)N1CN(C(c2ccccc2Cl)c2ccccc2Cl)n2ccc(=O)c(O)c2C1=O | 7.43 | 7.32 |  |  |  | 
[2H]C([2H])([2H])C([2H])(N1CN(C2c3ccccc3CSc3ccccc32)n2ccc(=O)c(O)c2C1=O)C([2H])([2H])[2H] (stereo not drawn) | 7.36 | 7.93 | 74.4 | 39.1 | 0.0601 | 
C[C@@H](N1CN([C@H]2c3ccccc3CSc3c(F)cccc32)n2ccc(=O)c(O)c2C1=O)C(F)(F)F |  | 8.47 | 95.6 | 10.3 | 0.00574 | 
CC(C)N1CN(C(c2cccc(Cl)c2)c2cccc(Cl)c2)n2ccc(=O)c(O)c2C1=O | 6.64 | 7.18 |  |  |  | 
CC(C)N1CN(C(c2ccccc2)c2ccccc2Cl)n2ccc(=O)c(O)c2C1=O (stereo not drawn) | 6.68 | 7.11 |  |  |  | 
C[C@@H](N1CN([C@H]2c3cc(F)ccc3CSc3ccccc32)n2ccc(=O)c(O)c2C1=O)C(F)(F)F | 7.35 | 8.33 | 98.9 | 21.3 | 0.0129 | 
O=C1c2c(O)c(=O)ccn2N(C2c3ccccc3CSc3ccccc32)CN1C(CF)CF (stereo not drawn) | 6.95 | 7.56 | 84.9 | 33.5 |  | 
C[C@@H](N1CN([C@H]2c3ccccc3CSc3cc(Cl)ccc32)n2ccc(=O)c(O)c2C1=O)C(F)(F)F | 7.21 | 7.67 | 101 | 12.2 | 0.00303 | 
